Structures are written as SMILES. Active and inactive are the calls of the source.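 Rule for the calls: active = duplicate-averaged activation above buffer control mean plus 5 SD of those controls; inactive = the rest.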

The nature of the assay: thallium flux activation in parental CHO cells, counter-screen for KCNQ1 potentiator project (AID 493006). The note with it: parental CHO-K1 cells, FluxOR thallium flux, at 10 µM; active compounds read high. An outline of the steps:
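Assay system: Untransfected host CHO-K1 cells with FluxOR thallium dye | Probe or stimulus: Potassium/thallium depolarization pulse | Schedule: Overnight 37 °C plating, 90 min RT dye, 20 min compound | Detection: Kinetic thallium-flux fluorescence | Read-out: Max-minus-min fluorescence over baseline, percent of buffer-to-R-L3 span | Benchmarks: Low control buffer, high control R-L3 activator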
(Counterscreens check selectivity or assay interference.)
Consider `O=C(c1cc([N+](=O)[O-])cc([N+](=O)[O-])c1)N1CCCc2ccccc21`, for which the outcome was inactive.
`CCCCCCCCCCC[N+](C)(C)CC/C=C1/c2ccccc2Sc2ccc(Cl)cc21`: the activation was 184% (active).
`O=c1sc(N2CCN(c3ccccc3F)CC2)nc2ccsc12`: the result was inactive.
As to `CCOc1ccc(C(=O)C(CCC(CN(C)C)C(=O)c2ccc(OCC)cc2)CN(C)C)cc1` (centres undefined), the result was inactive.
With `Cc1ccc(-c2nc3ncccc3o2)cc1NC(=O)c1cccnc1`, the result was inactive.
`COc1ccc(C(=O)CC(=O)C(=O)Nc2ccccc2Cl)cc1`: the activation was 139% (active).
`O=C(CN1C(=O)CNC1=O)Nc1cccc(C(F)(F)F)c1`: the outcome was inactive.
Consider `O=C(CNC(=O)c1ccccc1)NCc1ccc(Cl)cc1`, for which the result was inactive.
With `Cc1ccc2cccnc2c1NC(=S)NC(=O)c1ccccc1`, the outcome was inactive.
As for `CC(C)NC(=O)C1(S(=O)(=O)c2ccccc2)CC=CC1`, the outcome was inactive.
With `O=c1c2ccccc2nc(-c2ccc(Cl)c(Cl)c2)n1O`, the activation is 518% (active).
For `Cc1cccc(NC(=O)Nc2ccc(OCc3ccccc3)cc2)n1`, the outcome was inactive.
As for `Cc1cc(O)ccc1N=Cc1c(C(F)(F)F)[nH][nH]c1=O`, the outcome was inactive.
For the compound `Cc1ccccc1-n1cnnc1SCC(=O)N1CCN(c2ccccc2)CC1`, the activation was 200% (active).
`CCCCN(CCCC)c1cn[nH]c(=O)c1Cl`: the result was inactive.
In the case of `CCOC(=O)Cc1csc(NC(=S)NC(=O)C(C)(C)C)n1`, the activation was 136% (active).
For `N=C1S/C(=C\c2ccc(-c3cccc(Cl)c3)o2)C(=O)N1c1nccs1`, the result was inactive.
In the case of `CCN(CC)C(=S)NC(=O)c1ccc(OC)c(Br)c1`, the activation is 209% (active).
With `COC(=O)c1ccc(CNC(=O)c2ccc(COc3ccccc3)cc2)cc1`, the result was inactive.

Source of the values: PubChem BioAssay.
